Screening results from PubChem BioAssay.
HSP90 inh = HSP90 refolding inhibition in rabbit reticulocyte lysate | luciferase refolding luminescence, 3 h | inhibition, % at 5.6 µM | 0.91% of 290,000 active | AID 1789;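 active = inhibition above the screen-wide mean plus 3 SD, computed separately per campaign, cut at about 16% in these data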;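 note: 0% = DMSO wells and 100% = 60 µM geldanamycin wells; inhibitors lower the luminescence because luciferase stays unfolded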
STAT3 act-1 = STAT3 signaling activation. 0.91% of 190,000 active. activation (% of control), % at 5.6 µM. U3A cells, IL-6 STAT3-luciferase reporter, luminescence; 100% = signal with IL-6 EC80 alone;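 active = activation above the screen-wide mean of compound activation plus 3 SD, cut at about 130% in these data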;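 note: 0% = background luminescence of wells with medium and substrate only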
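Test system: STAT3-luciferase reporter U3A cells; Detection: reporter luminescence signal; Times: 1 h compound pre-exposure, 6 h IL-6 stimulation, 37 °C; Benchmarks: IL-6-only high control; Also added: IL-6 stimulus at 33 ng/mL final.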
STAT3 inh = inhibitors of IL-6 induced STAT3 signaling. 0.89% of 190,000 active. AID 862. U3A cells, IL-6 STAT3-luciferase reporter, luminescence; host cell line lacks STAT1. inhibition, % at 5.5 µM;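 active = inhibition above the mean inhibition across all screened compounds plus 3 SD, cut at about 44% in these data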;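 note: 0% = DMSO only wells and 100% = 100 µM nifuroxazide control wells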
STAT1 blocker = STAT1 signaling inhibition. NIH 3T3 STAT1-luciferase reporter, IFN-gamma, luminescence. inhibition, % at 5.5 µM. 0.35% of 200,000 active;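 active = inhibition above a set limit, the mean inhibition across all tested compounds plus 3 SD, cut at about 34% in these data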;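 note: 0% = IFN-gamma with DMSO and 100% = IFN-gamma with 300 µM nifuroxazide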
STAT3 act-2 = STAT3 activation, confirmation assay; shares compounds with STAT3 act-1; U3A STAT3-luciferase reporter, IL-6 potentiation, luminescence; U3A cells lack STAT1; 100 means same as IL-6 alone; potentiation (% of control), % at 5.7 µM; 64% of 1,200 active; AID 1267;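 active = percent activation of the STAT3 luciferase reporter above a set limit taken from the earlier primary screen, cut at about 130% in these data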;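 note: 0% = background signal of medium plus substrate and 100% = median of IL-6 with DMSO wells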
NFkB act 2 = counter-screen for STAT3 activators: NF-kappaB activation; 11% of 1,200 active; human cells, NF-kappaB reporter activation; shares compounds with STAT3 act-1; activation (% of control), % at 5.7 µM; in the data active = activation above about 120%;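 note: reporter induced by TNF-alpha stimulation; 100% = median of stimulated DMSO wells and 0% = no signal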
STAT1 act = counter-screen for STAT3 activators: STAT1 activation | shares compounds with STAT3 act-1 | NIH 3T3 STAT1-luciferase reporter, IFN-gamma, luminescence | activation (% of control), % at 5.7 µM | 13% of 1,200 active;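 active = activation above the solvent-only control well mean plus 3 SD, set per screening run, cut at about 120% in these data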;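 note: 100% = IFN-gamma with DMSO median signal so 100% means no change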
The depositor's hits bear a star. An excerpt weighted towards active compounds, which were near 2% of everything screened.

For O=P1(O)C=C(c2ccccc2)OC(c2ccccc2)=C1 the results were HSP90 inh -3, STAT3 act-1 136*, STAT3 inh -35, STAT1 blocker -7, STAT3 act-2 145*, NFkB act 2 118 and STAT1 act 127*.
Screening [O-]/C(=C(\C(=S)Nc1cccc2ccccc12)[n+]1ccccc1)c1cccs1 returned HSP90 inh 0, STAT3 act-1 143*, STAT3 inh -34, STAT1 blocker -1, STAT3 act-2 136*, NFkB act 2 106 and STAT1 act 92.
CCc1cc2c(NCCC(=O)O)nc(C)nc2s1 was read as HSP90 inh -4, STAT3 act-1 158*, STAT3 inh -63, STAT1 blocker -9, STAT3 act-2 140*, NFkB act 2 109 and STAT1 act 100.
For COc1ccccc1/C=C(/CC(=O)NCc1ccc(F)cc1)c1nc2ccccc2s1 the results were HSP90 inh -1, STAT3 act-1 136*, STAT3 inh -37, STAT1 blocker 10, STAT3 act-2 131, NFkB act 2 103 and STAT1 act 95.
Screening COC(=O)c1ccccc1NC1=C/C(=N\S(=O)(=O)c2cccs2)c2ccccc2C1=O returned HSP90 inh 4, STAT3 act-1 137*, STAT3 inh -36, STAT1 blocker -10, STAT3 act-2 108, NFkB act 2 113 and STAT1 act 110.
Screening C=C(C)COc1ccc2c(C)c(CC(=O)N3C[C@H]4C[C@@H](C3)c3cccc(=O)n3C4)c(=O)oc2c1C returned HSP90 inh 2.
Clc1ccc(/C=N/Nc2nnc(Cl)c3ccccc23)cc1 was read as HSP90 inh 2, STAT3 act-1 146*, STAT3 inh -51, STAT1 blocker -20, STAT3 act-2 160*, NFkB act 2 127* and STAT1 act 164*.
Cc1c(C)n(CCc2ccccc2)c2ncnc(NCCCN(C)C)c12 was read as HSP90 inh 5.
COCc1nnc(NC(=O)c2sc3ccccc3c2Cl)s1 was read as HSP90 inh 1, STAT3 act-1 95, STAT3 inh 9 and STAT1 blocker -1.
Screening Cc1csc(NC(=O)Cc2coc3cc(C)c(C(C)C)cc23)n1 returned HSP90 inh 6, STAT3 act-1 137*, STAT3 inh -38, STAT1 blocker 5, STAT3 act-2 125, NFkB act 2 99 and STAT1 act 96.
For COC1(NS(=O)(=O)c2ccc(Br)cc2)C(C)=CC(=O)C=C1C the results were HSP90 inh 2, STAT3 act-1 107, STAT3 inh -1 and STAT1 blocker -6.
Screening CCC(C)(C)C1CCC(=NNc2nc3ccccc3[nH]2)CC1 (configuration not stated) returned HSP90 inh 3, STAT3 act-1 113, STAT3 inh -14 and STAT1 blocker -25.
Screening COC(=O)CCSCC(=O)Nc1ccc(C)c(S(=O)(=O)N2CCCCC2)c1 returned HSP90 inh 7.
For COc1ccc(C)cc1Nc1nc(N)c2ccccc2n1 the results were HSP90 inh 5.
Cc1nnc(SCC(=O)Nc2cc(S(C)(=O)=O)ccc2Cl)n1Cc1ccccc1 was read as HSP90 inh 1.
`Fc1cccc(Cl)c1/C=N/Nc1ccccn1` gave HSP90 inh 1, STAT3 act-1 138*, STAT3 inh -42, STAT1 blocker -30, STAT3 act-2 144*, NFkB act 2 113 and STAT1 act 127*.
